Here are results for eight molecules from ChEMBL document CHEMBL1123678, “Octahydropyrazino[2',3':3,4]pyrido[1,2-a]indoles. A new class of potent antihypertensive agents” (1987).

Active and inactive are the calls of the source. No cut-off for these calls is given here.

The test system of assay [1] is Rattus norvegicus. Description: Vasopressor responses to epinephrine as a measure of the alpha-1-adrenoceptor blocking activity at 10 mg/kg administered orally was reported to be reversed. Type of assay: functional, organism-based. Further details: dose 10 mg/kg.
Assay [2] concerns Rattus norvegicus. Description: Antihypertensive activity was determined in cannulated spontaneously hypertensive rats(SHR) and maximum decrease of mean arterial blood pressure (MABP) at 10 mg/kg oral dose. Format: functional, Artery. The gist of the method:
(§1)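 Cannulated SHR given compound by gastric gavage in 0.5% methylcellulose (5 mL/kg), doses 0.1–50 mg/kg, 4–8 animals per dose, after 1-h equilibration. MABP recorded for 4 h; maximal % decrease reported with time to peak effect. Significance by two-way analysis of variance.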

Assay [3] concerns Rattus norvegicus. Description: Antihypertensive activity was determined in cannulated spontaneously hypertensive rats(SHR) and maximum decrease of mean arterial blood pressure (MABP) at 1 mg/kg oral dose. Format: functional, Artery. The gist of the method:
as §1

Assay [4] concerns Rattus norvegicus. Description: Antihypertensive activity was determined in cannulated spontaneously hypertensive rats(SHR) and maximum decrease of mean arterial blood pressure (MABP) at 2.5 mg/kg oral dose. Type of assay: functional, Artery. The gist of the method: as §1
Assay [5] concerns Rattus norvegicus. Description: Vasopressor responses to epinephrine as a measure of the alpha-1-adrenoceptor blocking activity at 1 mg/kg administered orally was reported to be reversed. Further details: dose 1 mg/kg. Format: functional, organism-based.
Assay [6] deals with Rattus norvegicus. Description: Antihypertensive activity was determined in cannulated spontaneously hypertensive rats(SHR) and marked bradycardia was reported at a dose of 10 mg/kg. Type of assay: functional, organism-based. Further details: dose 10 mg/kg.
The subject of assay [7] is Rattus norvegicus. Nature of the assay: Vasopressor responses to epinephrine as a measure of the alpha-1-adrenoceptor blocking activity at 2.5 mg/kg administered orally was reported to be reversed. Format: functional, organism-based. Set-up: dose 2.5 mg/kg.
Assay [8] deals with Rattus norvegicus. Nature of the assay: Antihypertensive activity was determined in cannulated spontaneously hypertensive rats(SHR) and heart rate response was reported to reduce by 10-25% after 4 hr at a peroral dose of 10 mg/kg. Type of assay: functional, organism-based. Set-up: dose 10 mg/kg.
In assay [9] the test system is Rattus norvegicus. Nature of the assay: Antihypertensive activity was determined in cannulated spontaneously hypertensive rats(SHR) and heart rate response was reported to reduce by 10-25% after 4 hr at a peroral dose of 5 mg/kg. Type of assay: functional, organism-based. Set-up: dose 5 mg/kg.
In assay [10] the test system is Rattus norvegicus. Nature of the assay: Vasopressor responses to epinephrine as a measure of the alpha-1-adrenoceptor blocking activity at 50 mg/kg administered orally was reported to be antagonized. Further details: dose 50 mg/kg. Type of assay: functional, organism-based.
The subject of assay [11] is Rattus norvegicus. Nature of the assay: Antihypertensive activity was determined in cannulated spontaneously hypertensive rats(SHR) and heart rate response was reported to be reduce by 10-25% after 4 hr at a dose of 50 mg/kg. Type of assay: functional, organism-based. Set-up: dose 50 mg/kg.
Assay [12] concerns Rattus norvegicus. Description: Vasopressor responses to epinephrine as a measure of the alpha-1-adrenoceptor blocking activity at 25 mg/kg administered orally was reported to be antagonized. Type of assay: functional, organism-based. Set-up: dose 25 mg/kg. The settings on record: filed as antagonist.
Assay [13] relates to Rattus norvegicus. Nature of the assay: Antihypertensive activity was determined in cannulated spontaneously hypertensive rats(SHR) and activity rating was given with respect to MABP values at 25 mg/kg oral dose;lowering MABP by 20-30% at 5 mg/kg and by 10-20% at 1-2.5 mg/kg. Type of assay: functional, organism-based. The essentials:
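Cannulated SHR dosed orally (gavage) in 0.5% methylcellulose, 5 mL/kg; 4–8 rats per dose. MABP monitored 4 h, maximal change taken. Rating scale: 0 = no significant activity at 50 mg/kg, stepping up to 6 = MABP fall >40% at 10 mg/kg and 10–20% at 0.25–1 mg/kg, based on % MABP decreases at set doses.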

In assay [14] the test system is Rattus norvegicus. Description: Antihypertensive activity was determined in cannulated spontaneously hypertensive rats(SHR) and maximum decrease of mean arterial blood pressure (MABP) at 25 mg/kg oral dose. Type of assay: functional, Artery. The gist of the method:
as §1

The test system of assay [15] is Rattus norvegicus. Description: Antihypertensive activity was determined in cannulated spontaneously hypertensive rats(SHR) and maximum decrease of mean arterial blood pressure (MABP) at 5 mg/kg oral dose. Format: functional, Artery. The essentials:
as §1

Assay [16] deals with Rattus norvegicus. Description: Vasopressor responses to epinephrine as a measure of the alpha-1-adrenoceptor blocking activity at 5 mg/kg administered orally was reported to be antagonized. Format: functional, organism-based. Set-up: dose 5 mg/kg. The settings on record: filed as antagonist.
For assay [17], the system named is Rattus norvegicus. Description: Antihypertensive activity was determined in cannulated spontaneously hypertensive rats(SHR) and marked bradycardia was reported at a dose of 25 mg/kg. Further details: dose 25 mg/kg. Type of assay: functional, organism-based.
Assay [18] concerns Rattus norvegicus. Description: Vasopressor responses to epinephrine as a measure of the alpha-1-adrenoceptor blocking activity at 2.5 mg/kg administered orally was reported to be antagonized. Format: functional, organism-based. Further details: dose 2.5 mg/kg. The settings on record: filed as antagonist.
Assay [19] has as its system Rattus norvegicus. Description: Antihypertensive activity was determined in cannulated spontaneously hypertensive rats(SHR) and maximum decrease of mean arterial blood pressure (MABP) at 50 mg/kg oral dose. Type of assay: functional, Artery. The gist of the method: as §1
Assay [20] relates to Rattus norvegicus. Description: Vasopressor responses to epinephrine as a measure of the alpha-1-adrenoceptor blocking activity at 25 mg/kg administered orally was reported to be slightly. Type of assay: functional, organism-based. Set-up: dose 25 mg/kg.
The subject of assay [21] is Rattus norvegicus. Description: Vasopressor responses to epinephrine as a measure of the alpha-1-adrenoceptor blocking activity at 10 mg/kg administered orally was reported to be potentiated. Type of assay: functional, organism-based. Set-up: dose 10 mg/kg.
In assay [22] the test system is Rattus norvegicus. Description: Antihypertensive activity was determined in cannulated spontaneously hypertensive rats(SHR) and activity rating was given with respect to MABP values at 25 mg/kg oral dose;MABP reduced by 15-25% and an appreciable antihypertensive at 2.5-5 mg/kg. Format: functional, organism-based. Set-up: dose 25 mg/kg.
The test system of assay [23] is Rattus norvegicus. Description: Antihypertensive activity was determined in cannulated spontaneously hypertensive rats(SHR) and heart rate response was reported to reduce by 10-25% after 4 hr at a peroral dose of 25 mg/kg. Format: functional, organism-based. Further details: dose 25 mg/kg.
Assay [24] concerns Rattus norvegicus. Nature of the assay: Antihypertensive activity was determined in cannulated spontaneously hypertensive rats(SHR) and heart rate response was reported to reduce by 10-25% after 4 hr at a peroral dose of 0.25 mg/kg. Further details: dose 0.25 mg/kg. Format: functional, organism-based.
Assay [25] relates to Rattus norvegicus. Nature of the assay: Antihypertensive activity was determined in cannulated spontaneously hypertensive rats(SHR) and heart rate response was reported to reduce by 10-25% after 4 hr at a peroral dose of 1.0 mg/kg. Set-up: dose 1 mg/kg. Type of assay: functional, organism-based.
In assay [26] the test system is Rattus norvegicus. Nature of the assay: Antihypertensive activity was determined in cannulated spontaneously hypertensive rats(SHR) and heart rate response was reported to reduce by 10-25% after 4 hr at a peroral dose of 2.5 mg/kg. Format: functional, organism-based. Set-up: dose 2.5 mg/kg.
For assay [27], the system named is Rattus norvegicus. Description: Vasopressor responses to epinephrine as a measure of the alpha-1-adrenoceptor blocking activity at 0.25 mg/kg administered orally was reported to be reversed. Type of assay: functional, organism-based. Further details: dose 0.25 mg/kg.

As for `CCN1CCN(CC)C2c3c(C)c4cc(Br)ccc4n3CCC21.Cl` (stereo not given), in the assay with Rattus norvegicus [1], the Activity result was “Vasopressor response reversed”. Moreover, the “Decrease in MABP” value in the assay with Rattus norvegicus [2] came out at 15%.
Take `Br.CCCN1CCN(C(C)C)C2CCn3c(c(C)c4ccccc43)C21` (stereo not given): the results for the “Decrease in MABP” value in the assay with Rattus norvegicus [3], in the assay on Rattus norvegicus [4] and in the assay with Rattus norvegicus [2] were 19%, 25% and 40%, respectively. Moreover, the Activity entry in the assay with Rattus norvegicus [1], in the assay with Rattus norvegicus [5] and in the assay on Rattus norvegicus [7] was “Vasopressor response reversed” each time. For the same molecule, the HR result in the assay with Rattus norvegicus [6] is “Heart rate response was reported to reduce by 10-25% after 4 hr at a peroral dose of 1.0 mg/kg”.
For `CCCCN1CCN(CC)C2CCn3c(c(C)c4ccccc43)C21.Cl.Cl` (stereo not given), the “Decrease in MABP” value with Rattus norvegicus [3] is 16%; with Rattus norvegicus [2], 36%. Also, the HR result with Rattus norvegicus [8] was “Heart rate response was reported to reduce by 10-25% after 4 hr at a peroral dose of 10 mg/kg”. Moreover, the Activity entry in the assay on Rattus norvegicus [1] and with Rattus norvegicus [5] was “Vasopressor response reversed” each time.
Turning to `Cc1c2n(c3ccccc13)CCC1C2N(C)CCN1C` (stereo not given), the HR result was “Heart rate response was reported to reduce by 10-25% after 4 hr at a peroral dose of 10 mg/kg” in the assay on Rattus norvegicus [8], “Heart rate response was reported to reduce by 10-25% after 4 hr at a peroral dose of 10 mg/kg” in the assay with Rattus norvegicus [9] and “Heart rate response was reported to be reduce by 10-25% after 4 hr at a dose of 50 mg/kg” in the assay on Rattus norvegicus [11]. In addition, the Activity entry is on record as “Vasopressor response reversed” with Rattus norvegicus [1] and “Vasopressor response antagonized” in the assay on Rattus norvegicus [10].
Take `O=C(NC1CCN(CCc2c[nH]c3ccccc23)CC1)c1ccccc1` [INDORAMIN]: the Activity result in the assay on Rattus norvegicus [12], in the assay with Rattus norvegicus [16] and in the assay with Rattus norvegicus [18] was “Antagonist” in each case. For the same molecule, the “Decrease in MABP” value in the assay on Rattus norvegicus [4] is 12%; in the assay on Rattus norvegicus [14] it was 40%; with Rattus norvegicus [15], 29%. Further, the Activity rating result with Rattus norvegicus [13] is “Active”. In addition, the HR result in the assay on Rattus norvegicus [9] and in the assay on Rattus norvegicus [17] was “Active” in each case.
On to `Cc1c2n(c3ccccc13)CCC1C2N(C)CCN1C.Cl.Cl` (stereo not given), for which the “Decrease in MABP” value in the assay with Rattus norvegicus [19] amounted to 12%.
As for `Cc1c2n(c3ccccc13)CCC1NCCNC21` (stereo not given), the “Decrease in MABP” value with Rattus norvegicus [14] turned out to be 27%; with Rattus norvegicus [2] it was 19%. Moreover, the Activity result in the assay with Rattus norvegicus [20] and in the assay with Rattus norvegicus [21] was “Vasopressor response potentiated” throughout. Besides, the Activity rating result in the assay with Rattus norvegicus [22] is “MABP reduced by 15-25% and an appreciable antihypertensive at 2.5-5 mg/kg”. In addition, the HR entry with Rattus norvegicus [23] was “Heart rate response was reported to reduce by 10-25% after 4 hr at a peroral dose of 25 mg/kg”.
`CCN1CCN(C(C)C)C2CCn3c(c(C)c4ccccc43)C21` (stereo not given): the “Decrease in MABP” value is 40% in the assay with Rattus norvegicus [3], 52% in the assay with Rattus norvegicus [4] and 56% in the assay on Rattus norvegicus [2]. The HR entry with Rattus norvegicus [24], in the assay on Rattus norvegicus [25] and in the assay on Rattus norvegicus [26] was “Heart rate response was reported to reduce by 10-25% after 4 hr at a peroral dose of 0.25 mg/kg” in each case. The Activity result in the assay on Rattus norvegicus [1], with Rattus norvegicus [5], with Rattus norvegicus [27] and in the assay with Rattus norvegicus [7] was “Vasopressor response reversed” in each case.
